Assay [1] has as its target T1, mMC5R (Mus musculus, UniProt P41149). The assay is classed as cell-based. The conditions noted are these: for mMC5R inverse agonist potency compared within series: fold less potent than KAF2039-9, the most potent inverse agonist; for mMC5R maximal decrease in basal activity at the plateau: sigmoidal dose-response, relative to basal.
Assay [2] has as its target T2, mMC1R (Mus musculus, UniProt Q01727). As to conditions: for mMC1R percent activation at 100 μM: no sigmoidal dose-response, relative to NDP-MSH; for agonist activity at the MC1R: up to 100 μM.
The target of assay [3] is T3, mMC3R (Mus musculus, UniProt P33033). Put plainly: AlphaScreen cAMP antagonist assay. The assay is classed as cell-based. The conditions noted are these: for antagonist activity at the mMC3R: at the concentrations examined in this study. (Alpha assays give light when donor and acceptor beads are brought close together.)
The subject of a further assay is Male Wildtype (WT) mice. The assay can be described thus: Mouse feeding study, intrathecal injection: cumulative food intake. The format is in vivo. In outline: (§1)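 Eight male WT mice, 24 weeks old, singly housed, ad libitum chow, reversed 12 h light/dark (lights off 12:00pm), 23–25°C. Crossover, non-fasting; single IT injection 2 h before lights out of 2 nmol/5 μL (20% solutol stock diluted in ddH2O) or matched vehicle; 7 days between treatments. Food and body weight at 2–72 h; two-factor repeated-measures ANOVA (drug × time).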

Assay [4] in a line: Mouse feeding study, intrathecal injection: body weight. As to conditions: male WT mice, 2 nmol, up to 72 hours post-injection. The format is in vivo. A digest of the protocol:
as §1

Another assay has as its system MC3R. The conditions noted are these: unable to bind at up to this concentration; cited from earlier work.
In the next assay the test system is MC4R. The conditions noted are these: unable to bind at up to this concentration; cited from earlier work.
The test system of another assay is MC1R. The conditions noted are these: read-out: MC1R agonist EC50; cited from earlier work.
In assay [5] the target is T4, mMC4R (Mus musculus, UniProt P56450). As to conditions: cited from earlier work.
Assay [6] has as its target T3, mMC3R. The conditions noted are these: highest concentrations of antagonist assayed; cited from earlier work.
Assay [7] addresses mouse melanocortin-4 receptor (mouse) (UniProt P56450).
The target in assay [8] is T4, mMC4R. The assay can be described thus: AlphaScreen cAMP antagonist assay. The assay is classed as cell-based.
The target in assay [9] is mouse melanocortin-1 receptor (mouse) (UniProt Q01727).
The target in assay [10] is T1, mMC5R. The conditions noted are these: read-out: mMC5R Inverse Agonist EC50; previously published peptide; cited from earlier work.
Assay [11] deals with T4, mMC4R. The conditions noted are these: cited from earlier work. The source holds these as a separate data set.
Assay [12] concerns the target T3, mMC3R. The conditions noted are these: previously published peptide, cited from earlier work.
In assay [13] the target is T2, mMC1R. As to conditions: read-out: mMC1R Agonist EC50; previously published peptide; cited from earlier work.
Where [14] appears, read: Schild analysis with NDP-MSH, < 5.5 = no antagonist potency at up to 10,000 nM.

The values that follow come from PMC5955836 (ACS chemical neuroscience, 2018).

Entries after “also recorded” stand apart in the source; their conditions may differ. Where two headings read alike, the source gives them in different places. Non-standard residues stand in square brackets, D forms with d. Some results are limits rather than exact numbers.

T4 sequence (P56450 whole entry): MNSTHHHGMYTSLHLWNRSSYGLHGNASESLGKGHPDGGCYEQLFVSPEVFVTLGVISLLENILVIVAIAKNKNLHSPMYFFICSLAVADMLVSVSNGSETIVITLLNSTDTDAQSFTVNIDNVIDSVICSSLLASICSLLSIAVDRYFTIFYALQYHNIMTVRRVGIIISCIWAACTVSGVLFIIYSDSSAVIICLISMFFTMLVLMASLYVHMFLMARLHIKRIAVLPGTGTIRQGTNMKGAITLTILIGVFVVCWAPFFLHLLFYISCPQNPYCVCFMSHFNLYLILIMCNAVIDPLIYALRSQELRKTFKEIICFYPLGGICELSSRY
T1 sequence (P41149 whole entry): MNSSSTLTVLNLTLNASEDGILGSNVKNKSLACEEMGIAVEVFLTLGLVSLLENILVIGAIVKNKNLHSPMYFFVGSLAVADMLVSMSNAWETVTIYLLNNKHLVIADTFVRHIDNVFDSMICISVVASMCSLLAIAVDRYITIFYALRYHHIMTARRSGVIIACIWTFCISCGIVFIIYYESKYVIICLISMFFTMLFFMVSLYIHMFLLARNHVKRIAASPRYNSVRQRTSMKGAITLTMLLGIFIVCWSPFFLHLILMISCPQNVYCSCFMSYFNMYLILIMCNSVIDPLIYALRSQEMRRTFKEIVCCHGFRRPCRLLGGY
T2 sequence (Q01727 whole entry): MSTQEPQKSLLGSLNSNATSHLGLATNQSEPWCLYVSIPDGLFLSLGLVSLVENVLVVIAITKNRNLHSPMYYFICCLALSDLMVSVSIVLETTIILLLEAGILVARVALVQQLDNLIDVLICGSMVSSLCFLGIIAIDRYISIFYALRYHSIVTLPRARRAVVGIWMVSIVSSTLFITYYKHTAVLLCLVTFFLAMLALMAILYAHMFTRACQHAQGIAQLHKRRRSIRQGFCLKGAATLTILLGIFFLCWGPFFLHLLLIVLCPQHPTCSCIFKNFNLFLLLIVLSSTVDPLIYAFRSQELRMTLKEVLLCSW
T3 sequence (P33033 whole entry): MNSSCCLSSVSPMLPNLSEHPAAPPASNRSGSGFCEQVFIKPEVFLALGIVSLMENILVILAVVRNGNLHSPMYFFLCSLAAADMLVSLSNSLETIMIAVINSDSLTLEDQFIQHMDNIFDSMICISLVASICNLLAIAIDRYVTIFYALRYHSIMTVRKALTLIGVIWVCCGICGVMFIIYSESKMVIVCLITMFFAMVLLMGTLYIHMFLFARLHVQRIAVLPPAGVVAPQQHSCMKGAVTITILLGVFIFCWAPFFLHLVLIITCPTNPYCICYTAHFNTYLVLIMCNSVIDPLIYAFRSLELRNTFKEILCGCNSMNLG
Sequence of mouse melanocortin-4 receptor (mouse) (P56450 whole entry): as the sequence (P56450 whole entry) above
Sequence of mouse melanocortin-1 receptor (mouse) (Q01727 whole entry): as the sequence (Q01727 whole entry) above

Regarding `C[C@@H]1NC(=O)[C@H](CC(N)=O)NC(=O)[C@H](Cc2ccccc2)NC(=O)[C@H](Cc2ccccc2)NC(=O)[C@H](CCCNC(=N)N)NC(=O)[C@@H]2CCCN2C(=O)[C@H]2CCCN2C(=O)CNC1=O` [Compound 2, c[Pro-Arg-Phe-Phe-Asn-Ala-Gly-DPro]], the “mMC5R percent decrease in receptor activity compared to basal at 100 μM” value (shortened to “mMC5R percent decrease”) on mMC5R [1] (100 μM, no plateau) was −25% @ 100 μM. Also, at mMC1R [2], the “mMC1R percent activation at 100 μM” value came to 60% @ 100 μM and the “agonist activity at the MC1R” value was “partially stimulate”. Further, on mMC3R [3], the “antagonist activity at the mMC3R” value is “not observed”.

Take `C[C@@H]1NC(=O)[C@H](CC(N)=O)NC(=O)[C@H](Cc2ccccc2)NC(=O)[C@H](Cc2ccccc2)NC(=O)[C@H](CCCNC(=N)N)NC(=O)[C@@H]2CCCN2C(=O)[C@H]2CCCN2C(=O)[C@H](CO)NC1=O` [Compound 3, c[Pro-Arg-Phe-Phe-Asn-Ala-Ser-DPro]]: the “mMC5R percent decrease” value on mMC5R [1] (100 μM, no plateau) is −55% @ 100 μM. Further, the “mMC5R percent decrease” value at mMC5R [1] (100000.0) is recorded as −55%. In addition, at mMC1R [2], the “mMC1R percent activation at 100 μM” value is recorded as 35% @ 100 μM and the “agonist activity at the MC1R” value is on record as “partially stimulate”.

Turning to `C[C@@H]1NC(=O)[C@H](CC(N)=O)NC(=O)[C@H](Cc2ccccc2)NC(=O)[C@H](Cc2ccccc2)NC(=O)[C@H](CCCNC(=N)N)NC(=O)[C@@H]2CCCN2C(=O)[C@H]2CCCN2C(=O)[C@H](CCCCN)NC1=O` [Compound 4, c[Pro-Arg-Phe-Phe-Asn-Ala-Lys-DPro]], the “mMC5R percent decrease” value is −40% @ 100 μM at mMC5R [1] (100 μM, no plateau) and −40% on mMC5R [1] (100000.0).

Take `CC(C)C[C@@H]1NC(=O)[C@H](C)NC(=O)[C@H](CC(N)=O)NC(=O)[C@H](Cc2ccccc2)NC(=O)[C@H](Cc2ccccc2)NC(=O)[C@H](CCCNC(=N)N)NC(=O)[C@@H]2CCCN2C(=O)[C@H]2CCCN2C1=O` [Compound 6, c[Pro-Arg-Phe-Phe-Asn-Ala-Leu-DPro]]: on mMC5R [1] (100 μM, no plateau), the “mMC5R percent decrease” value is reported as −35% @ 100 μM. Also, the “antagonist activity at the mMC3R” value at mMC3R [3] is recorded as “not observed”.

As for `CCCC[C@@H]1NC(=O)[C@H](C)NC(=O)[C@H](CC(N)=O)NC(=O)[C@H](Cc2ccccc2)NC(=O)[C@H](Cc2ccccc2)NC(=O)[C@H](CCCNC(=N)N)NC(=O)[C@@H]2CCCN2C(=O)[C@H]2CCCN2C1=O` [Compound 7, c[Pro-Arg-Phe-Phe-Asn-Ala-Nle-DPro]], in the assay on Male Wildtype (WT) mice (2 nmol IT single injection, 2 and 6 hours post-injection), the “cumulative food intake vs vehicle” value was “ate significantly more food”. In addition, the “food intake trend vs vehicle” value in the assay on Male Wildtype (WT) mice (2 nmol IT, up to 72 hours post-injection, listed as KAF2039-7) was “prolonged trend of increased food intake; also recorded: strong trend in increased food intake; also recorded: trend exhibited out until 72 hours post-injection”. Moreover, the “main effect of drug on food intake, two-factor repeated measures ANOVA” value in the assay on Male Wildtype (WT) mice (2 nmol, first 72 hours post-injection) is “main effect of drug”. For the same compound, the “mMC5R percent decrease” value is −35% @ 100 μM at mMC5R [1] (100 μM, no plateau) and “–35%” at mMC5R [1] (100000.0). The results for the “mouse body weight vs vehicle” value in assay [4] and in [4] (listed as KAF2039-7) were “main effect of drug” and “treated animals weighing more than control animals”, respectively.

In the case of `C[C@@H]1NC(=O)[C@H](CC(N)=O)NC(=O)[C@H](Cc2ccccc2)NC(=O)[C@H](Cc2ccccc2)NC(=O)[C@H](CCCNC(=N)N)NC(=O)[C@@H]2CCCN2C(=O)[C@H]2CCCN2C(=O)[C@H](Cc2c[nH]c3ccccc23)NC1=O` [Compound 8, c[Pro-Arg-Phe-Phe-Asn-Ala-Trp-DPro]], at mMC5R [1], the “mMC5R inverse agonist potency compared within series” value is reported as “equipotent to each other” and the “mMC5R maximal decrease in basal activity at the plateau” value (“mMC5R maximal decrease” below) was −20%. The “mMC1R partial agonist maximal percent activated” value on mMC1R [2] stood at 50%.

As to `C[C@@H]1NC(=O)[C@H](CC(N)=O)NC(=O)[C@H](Cc2ccccc2)NC(=O)[C@H](Cc2ccccc2)NC(=O)[C@H](CCCNC(=N)N)NC(=O)[C@@H]2CCCN2C(=O)[C@H]2CCCN2C(=O)[C@H](Cc2ccc(O)cc2)NC1=O` [Compound 9, c[Pro-Arg-Phe-Phe-Asn-Ala-Tyr-DPro]], the “mMC5R percent decrease” value at mMC5R [1] (100 μM, no plateau) is on record as −40% @ 100 μM.

Regarding `C[C@@H]1NC(=O)[C@H](CC(N)=O)NC(=O)[C@H](Cc2ccccc2)NC(=O)[C@H](Cc2ccccc2)NC(=O)[C@H](CCCNC(=N)N)NC(=O)[C@@H]2CCCN2C(=O)[C@H]2CCCN2C(=O)[C@H](CC2CCCCC2)NC1=O` [Compound 10, c[Pro-Arg-Phe-Phe-Asn-Ala-Cha-DPro]], at mMC5R [1], the “mMC5R inverse agonist potency compared within series” value came out at 5 fold and the “mMC5R maximal decrease” value is on record as −20%.

`C[C@@H]1NC(=O)[C@H](CC(N)=O)NC(=O)[C@H](Cc2ccccc2)NC(=O)[C@H](Cc2ccccc2)NC(=O)[C@H](CCCNC(=N)N)NC(=O)[C@@H]2CCCN2C(=O)[C@H]2CCCN2C(=O)[C@H](CCc2ccccc2)NC1=O` [Compound 11, c[Pro-Arg-Phe-Phe-Asn-Ala-hPhe-DPro]]: the “mMC5R inverse agonist potency compared within series” value at mMC5R [1] is “equipotent to each other”. Moreover, the “mMC5R maximal decrease” value on mMC5R [1] was −20%; on mMC5R [1] (listed as KAF2039-13), 20%.

As for “H-Ser-Arg-Phe-Phe-Asn-Ala-Phe-Ser-OH (H-SRFFNAFS-OH)”, the “binding to the MC3R” value in the assay with MC3R was more than 20 µM. In the assay with MC4R, the “binding to the MC4R” value is more than 20 µM.

The term EC50 denotes the midpoint of the concentration-response curve. For “H-Tyr-c[Cys-Arg-Phe-Phe-Asn-Ala-Phe-Cys]-Tyr-OH [AGRP[109-118]]”, the EC50 in the assay on MC1R is 3000 nM. Also, the “antagonist pA2 at the mMC4R” value with mMC4R [5] is 6.8. Moreover, in the assay with mMC3R [6], the “antagonist potency at the mMC3R” value was “does not possess an antagonist potency at the mMC3R that is quantifiable”.

In the case of “NDP-MSH (4-Norleucine-7-D-Phenylalanine): Ac-Ser-Tyr-Ser-Nle-Glu-His-DPhe-Arg-Trp-Gly-Lys-Pro-Val-NH2 (peptide)”, the agonist EC50, cAMP AlphaScreen, HEK293 cells stably expressing mMC4R in assay [7] was 0.35 nM.

As to “c[Pro-Arg-Phe-Phe-Asn-Ala-Asp-DPro] (cyclo(PRFFNAD[dP]); SMILES C[C@@H]1NC(=O)[C@H](CC(N)=O)NC(=O)[C@H](Cc2ccccc2)NC(=O)[C@H](Cc2ccccc2)NC(=O)[C@H](CCCNC(=N)N)NC(=O)[C@@H]2CCCN2C(=O)[C@H]2CCCN2C(=O)[C@H](CC(=O)O)NC1=O) [Compound 5]”, the “mMC5R percent decrease” value is on record as −25% @ 100 μM with mMC5R [1] (100 μM, no plateau) and -25% in the assay with mMC5R [1] (100 μM, no plateau, listed as Asp^7). In addition, the “mMC1R percent activation at 100 μM” value with mMC1R [2] came to 40% @ 100 μM. In addition, the “agonist activity at the MC1R” value in the assay with mMC1R [2] is on record as “partially stimulate”. Further, the “mMC4R Antagonist pA2” value in the assay with mMC4R [8] (setting [14]) is on record as less than 5.5. For the same compound, in the assay with mMC4R [8] (at the concentrations used in this study), the “antagonist potency at the mMC4R” value is recorded as “not measurable”. Besides, the “mMC3R Antagonist pA2” value with mMC3R [3] (setting [14]) is on record as less than 5.5. Also, the “antagonist activity at the mMC3R” value with mMC3R [3] is listed as “not observed”.

In turn, “c[Pro-Arg-Phe-Phe-Asn-Ala-Trp-DPro] (peptide)” had a partial agonist: maximal percent activated, cAMP AlphaScreen, HEK293 cells in assay [9] of 50%.

As a reminder, the Ki is the equilibrium dissociation constant of an inhibitor or competing ligand from its target. In the case of “hAGRP(87-132): Human agouti-related protein fragment 87-132, antagonist of MC3R and MC4R; previously published peptide”, the EC50 with mMC5R [10] and in the assay with mMC1R [13] was more than 100000 nM each time. For the same compound, the “selectivity for the MC4R (vs MC3R)” value with mMC4R [11] is given as “equipotent”. Besides, the “mMC4R Antagonist pA2” value with mMC4R [11] (previously published peptide) is 9.4±1.0. Also, the Ki is 0.4 nM in the assay with mMC4R [11] (read-out: mMC4R Antagonist Ki, previously published peptide) and 1.3 nM in the assay with mMC3R [12] (read-out: mMC3R Antagonist Ki). Besides, the “mMC3R Antagonist pA2” value with mMC3R [12] was 8.9±0.2.
